Data set [1] relates to P. aeruginosa MH602 lasB reporter strain (PlasB: gfp(ASV)). The data set is described as follows: Quorum sensing inhibition assay, GFP fluorescence of lasB reporter strain. In kind it is cell-based, Pseudomonas aeruginosa. As to conditions: ± standard deviation, NA: no activity. In short, it runs like this: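 The reporter is a chromosomal lasB promoter–gfp(ASV) fusion responsive to 3-oxododecanoyl-HSL. Cultures were grown overnight in LB10, then diluted 1:100 in ABT with 0.25% tryptone and 0.13% yeast extract plus ampicillin 100 µg mL⁻¹ and gentamicin 20 µg mL⁻¹. Test compound in DMSO was tested at 62.5, 125 or 250 µM, with 1% DMSO controls. Cultures were incubated at 37 °C and shaken briefly before each read. Fluorescence (ex 485/em 535 nm) and OD600 were read every 30 min for 20 h, in triplicate per experiment.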

For data set [2], the system named is Human Embryonic Kidney cell lines (HEK-293). The data set is described as follows: Cytotoxicity MTT assay. In kind it is cell-based. As to conditions: HEK-293, 25, 50 and 100 μM, 24 h. In short, it runs like this:
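HEK cells were grown in high-glucose DMEM with 10% FBS and 1% pen-strep at 37 °C and 5% CO₂. They were seeded at 10⁴ cells/well and left overnight. Test compound from DMSO stock was diluted in medium to 25, 50 and 100 µM and applied for 24 h, with a DMSO blank and a positive control. MTT in phenol-red-free DMEM was added for 3 h. Formazan was dissolved in DMSO and read at 570 and 650 nm. Viability was expressed as % of untreated control.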

Data set [3] relates to LasR, P. aeruginosa PAO-JG21. As to conditions: read-out: IC50, LasR activity; cited from earlier work.
Data set [4] has as its system LasR, P. aeruginosa PAO-JP2. As to conditions: read-out: IC50, LasR activity; cited from earlier work.

What is called inhibition is the share of the control response that was lost under treatment. What is called IC50 is the concentration needed to halve the response being measured.

As to `O=C(Cn1cc(-c2ccc([N+](=O)[O-])cc2)nn1)Nc1nc2ccccc2[nH]1` [6p, N-(1H-Benzo[d]imidazol-2-yl)-2-(4-(4-nitrophenyl)-1H-1,2,3-triazol-1-yl)acetamide], the inhibition at 62.5 µM in data set [1] (Pseudomonas aeruginosa, read-out: Percentage inhibition of GFP fluorescence, 62.5 μM) is 63.7 ± 7.51%. In data set [1] (Pseudomonas aeruginosa, read-out: Percentage inhibition of GFP fluorescence, 125 μM), the inhibition at 125 µM stood at 67.1 ± 5.45%. The inhibition at 250 µM in data set [1] (Pseudomonas aeruginosa, read-out: Percentage inhibition of GFP fluorescence, 250 μM) is 68.2 ± 3.87%. Besides, the Cytotoxicity entry in data set [2] is on record as “low cytotoxicity”.

Take `Cc1cc2nc(N)[nH]c2cc1C` [II, 5,6-dimethyl-2-aminobenzimidazole]: the IC50 was 1400 nM in data set [3] and 2300 nM in data set [4].

In the case of “N-(1H-Benzo[d]imidazol-2-yl)-2-(4-nonyl-1H-1,2,3-triazol-1-yl)acetamide [6e]”, the “Percentage inhibition of GFP fluorescence” value was determined as 24.87 ± 6.69% in data set [1] (62.5 μM), 37.20 ± 6.71% in data set [1] (125 μM) and 41.31 ± 7.90% in data set [1] (250 μM).

These data come from PMC9071802 (RSC Advances, 2019).
